# hDAT+cocaine – modulates human dopamine transporter uptake under cocaine; LLC-PK1 hDAT cells, [14C]-dopamine uptake with cocaine IC80; actives deviate in either direction; B-score at 10 µM; hit rate 1.3% among 110,000; AID 449768;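 active means Z score or B-score, a plate-position-corrected score, falls beyond the plate's 99.7% confidence bounds, in either direction; inactive means both scores lie inside the 99.7% bounds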;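 further: scored against the spread of the other compound wells on the same plate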
# D1 mod – allosterically modulates the human D1 dopamine receptor; P21728; HEK293 D1, CRE-luciferase, dopamine EC30 potentiation; actives deviate in either direction; B-score at 10 µM; hit rate 5.9% among 58,000; AID 641;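 active means luminescence count or its row- and column-corrected plate score outside the 99.7% band of the plate's sample wells, on either side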
# M1 antagonist – M1 muscarinic receptor (rat) antagonism; P08482; CHO-M1 cells, Fluo-4 calcium, ACh EC80 antagonist mode; stronger effect = lower value; B-score at 10 µM; hit rate 3.4% among 64,000;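 active means calcium fluorescence response, raw or row-and-column corrected B-score, differing from the plate sample mean either way at a set confidence level, mostly lower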
# Target sequence (P08482 whole entry, looked up): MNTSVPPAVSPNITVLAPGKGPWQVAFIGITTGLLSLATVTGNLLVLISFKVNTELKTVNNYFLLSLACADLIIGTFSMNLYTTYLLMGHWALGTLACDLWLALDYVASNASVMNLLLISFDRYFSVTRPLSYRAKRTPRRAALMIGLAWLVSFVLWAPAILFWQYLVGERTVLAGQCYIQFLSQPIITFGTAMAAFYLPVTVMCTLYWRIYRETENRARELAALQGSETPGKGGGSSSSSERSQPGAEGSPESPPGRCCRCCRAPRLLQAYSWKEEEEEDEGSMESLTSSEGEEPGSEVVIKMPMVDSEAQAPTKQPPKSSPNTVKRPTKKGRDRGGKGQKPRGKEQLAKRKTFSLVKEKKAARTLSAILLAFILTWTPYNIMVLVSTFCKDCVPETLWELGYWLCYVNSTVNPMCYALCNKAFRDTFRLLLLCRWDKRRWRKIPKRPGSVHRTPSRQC
# M1 ag – M1 muscarinic receptor agonism; CHO-M1 cells, Fluo-4 calcium fluorescence, agonist mode; stronger effect = higher value; B-score at 10 µM; AID 626; hit rate 3% among 64,000;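 active means fluorescence rise, raw or as B-score row- and column-corrected plate score, outside the 99.7% band of its plate's samples, either direction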
# HEK293 NFkB inh – inhibitors of the PMA/ionomycin-induced NF-kB reporter in HEK293 cells. hit rate 0.21% among 62,000. inhibition, % at 3 µM. HEK-293 NF-kB luciferase reporter, luminescence;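 active means inhibition above the mean of all tested compounds plus 3 SD, cut at about 40% in these data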;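 further: 0% = stimulated DMSO wells and 100% = 10 µM reference inhibitor 5653914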
#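 Reagent: PMA plus ionomycin mix as NF-kB-activating stimulus. Assay system: NF-kB luciferase reporter HEK-293 cells. Technique: luminescence from luciferase substrate reagent. Incubation: 1 h compound pre-incubation, 16 h PMA/ionomycin at 37 °C. Benchmarks: DMSO only as uninhibited control, 10 µM reference inhibitor as full inhibition. Repeats: tested once.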
# Jurkat viability – reduces viability or proliferation of Jurkat cells; Jurkat E6.1 viability, ATP luminescence, 48 h; AID 463; inhibition, % at 4 µM; hit rate 1.2% among 56,000;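 active means inhibition above the mean inhibition of all tested compounds plus 3 SD, cut at about 28% in these data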
# D1 PAM confirm – D1 receptor (human) allosteric modulation, confirmed; shares compounds with D1 mod; HEK293 D1 CRE-luciferase, dopamine EC30 potentiation; stronger effect = higher value; luminescence at 10 µM; hit rate 88% among 2,200; AID 642;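 active means luminescence in either of two replicates above the same-plate mean plus 3 SD of the low-dose dopamine control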
# D1 ag no DA – D1 (human) signaling in absence of dopamine. HEK293 D1 CRE-luciferase, luminescence, no dopamine; stronger effect = higher value. shares compounds with D1 mod. hit rate 0.8% among 1,900. luminescence at 10 µM. AID 646; in the data active means luminescence above about 3900
# Isoprot counter – isoproterenol response counter-screen activity for D1 modulators; shares compounds with D1 mod; HEK293 D1 CRE-luciferase, isoproterenol EC30 counter-screen; calls only at 10 µM; hit rate 63% among 2,200; AID 647;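 active means luminescence in either replicate above plate mean of wells with a partly effective reference agonist dose plus 3 SD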;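 further: isoproterenol raises cAMP through native beta-adrenoceptor Gs so signal bypasses D1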
# An asterisk follows results filed as active; i = inactive; / = not tested or not shown; + = active, no number. An excerpt weighted towards active compounds, which were near 7.6% of everything screened.
SMILES,hDAT+cocaine,D1 mod,M1 antagonist,M1 ag,HEK293 NFkB inh,Jurkat viability,D1 PAM confirm,D1 ag no DA,Isoprot counter
N#CCn1c(C2CCCCC2)nc2ccccc2c1=O,0.13,8.4*,-0.085,0.75,8,/,16652*,1540,+
Nc1nc(Nc2cccc(C(F)(F)F)c2)nc(C(F)(F)F)n1,-0.31,8*,-0.45,-0.42,-1,-1,15108*,1664,+
Cc1nnc(SCCn2c(N3CCCC(C)C3)nc3c2c(=O)[nH]c(=O)n3C)s1 (stereo not drawn),0.079,4.1*,0.97,-0.59,-8,2,9916*,1740,i
COc1cc(NC2c3ncccc3C(=O)N2Cc2ccco2)cc(OC)c1 (stereo not drawn),0.099,12*,0.2,-0.25,8,1,14836*,1576,+
CNC(=O)c1[nH]cnc1C(=O)Nc1cccc(OC)c1,-0.42,4.5*,0.17,-0.33,5,1,10128*,1656,+
CCc1nc2c(nnn2Cc2ccc(F)cc2)c(=O)[nH]1,0.61,/,/,/,/,/,/,/,/
COc1ccc(NC(=O)C(=O)NCc2ccncc2)c(OC)c1,-0.4,/,/,/,/,/,/,/,/
CC(C)Cc1nnc(NC(=O)c2ccncc2)s1,0.51,0.082,-0.47,0.58,-4,-6,/,/,/
CC1(C)Cc2c(c(-c3ccccc3)[nH]c(=O)c2C#N)CO1,-0.97,7.2*,1.6,-1,10,2,17304*,1772,+
O=C(NCC1CCCO1)c1onc(CSc2cccc3ccccc23)c1C(=O)O (stereo not drawn),-0.69,/,/,/,/,/,/,/,/
COc1cc2c(cc1OC)CN(CC(=O)NC(=O)NCc1ccco1)CC2,0.68,6.8*,-0.012,-0.26,5,3,8812*,/,i
CC1(C)Cc2nc(N3CCOCC3)c(C#N)cc2CO1,-0.83,2.8*,0.41,-0.12,9,-6,9156*,/,i
c1ccc(COc2ccc(Oc3nc(N4CCCCC4)nc(N4CCOCC4)n3)nn2)cc1,0.93,9.2*,-0.088,0.24,33,7,15844*,1888,+
CN1CCN(C(=O)c2cc3nc(-c4ccccc4)cc(-c4ccccc4)n3n2)CC1,1.1,/,/,/,/,/,/,/,/
COc1ccc(CCNC(=O)CN2C(=O)c3ccccc3S2(=O)=O)cc1OC,-1.3,4.3*,0.095,-0.078,6,-3,7364*,1808,+
C[C@]12CCC(=O)C[C@@H]1CC[C@@H]1[C@@H]2CC[C@]2(C)C=CC[C@@H]12,-0.31,/,/,/,/,/,/,/,/
O=C(COC(=O)C1CC(=O)N(c2ccc3c(c2)OCCO3)C1)Nc1ccc2c(c1)CCC2 (stereo not drawn),-0.28,0.15,0.74,-0.29,14,-6,/,/,/
CCc1[nH]c(=O)c(C#N)c2c1CSC(C)(C)C2,0.037,/,0.41,-0.52,/,/,/,/,/
C=CCc1c(C)nc(SC)nc1Nc1ccc(C(=O)O)cc1,0.055,8.2*,0.25,0.19,7,-4,11532*,/,i
COc1ccc(Cn2c(N)c(C#N)c3nc4ccccc4nc32)cc1OC,0.65,5.1*,0.23,-0.94,/,/,11232*,1656,+
Cc1ccc(-c2nnn(CC(=O)N(CC3CCCO3)C(C(=O)NC3CCCC3)c3ccc(F)cc3)n2)o1 (stereo not drawn),-0.28,/,/,/,/,/,/,/,/
CN(Cc1ccco1)C(=O)Cn1c(=O)oc2cc(S(=O)(=O)NCc3ccccc3)ccc21,-0.063,-0.21,-0.38,-0.55,11,8,/,/,/
Cc1nc(-c2cn[nH]c2)c2cc(C)oc2n1,0.042,/,1.4,0.51,/,/,/,/,/
O=C(CSc1ncnc2c1nnn2-c1ccc(F)cc1)NCC1CCCO1 (stereo not drawn),0.15,-0.016,-1.3,0.19,1,-2,/,/,/
CCN(CC)CCn1c(NC(=O)c2ccc(Cl)cc2)nc2ccccc21,0.98,/,/,/,/,/,/,/,/
SMILES,hDAT+cocaine,D1 mod,M1 antagonist,M1 ag,HEK293 NFkB inh,Jurkat viability,D1 PAM confirm,D1 ag no DA,Isoprot counter
Cc1cc(NCc2ccc(F)cc2Cl)n2nnnc2n1,0.1,0.29,-0.21,0.039,13,6,/,/,/
CC(NC(=O)c1cccc(Cn2cc([N+](=O)[O-])cn2)c1)c1ccc(C(C)(C)C)cc1 (stereo not drawn),-0.14,/,/,/,/,/,/,/,/
CCc1c(C)c2c(C)nn(-c3ccccc3)c2[nH]c1=O,-0.12,3.2*,-0.0046,1.6,8,-2,7084*,1748,+
Nc1nc(NCc2ccccc2)nc(-c2ccccc2)n1,0.61,21*,1.3,0.81,8,-1,23340*,/,+
Cc1ccc(-n2c(SCC(=O)OC(C)C)nnc2-c2ccncc2)cc1,0.43,0.11,0.29,-1,9,-4,/,/,/
CCOC(=O)c1ccccc1NC(=O)c1ccccc1SC,-0.65,-0.046,0.06,0.82,25,-4,/,/,/
COc1ccc(NC2c3ncccc3C(=O)N2Cc2ccccc2)c(OC)c1 (stereo not drawn),0.34,19*,0.23,-0.71,11,8,14524*,1572,+
Cc1csc(NC(=O)c2cc3c(s2)-c2ccccc2OC3)n1,-0.93,-1.9,0.56,-0.95,-19,24,/,/,/
O=C(OCCCCN1C(=O)c2ccccc2C1=O)c1n[nH]c2ccccc12,-0.15,5.1*,-0.96,-0.56,4,0,7836*,1704,i
CCOc1ncccc1C(=O)Nc1ccc(Cl)cc1,-0.39,2.5*,0.085,0.52,14,-2,12668*,1652,+
COc1nc(Nc2ccc(O)cc2)nc(OC(C(F)(F)F)C(F)(F)F)n1,-0.74,6.2*,/,/,13,9,13552*,/,+
CC(=O)Nc1ccc(S(=O)(=O)n2nc(C)cc2C)cc1,0.018,0.65,0.55,0.016,16,1,/,/,/
COc1ccc2[nH]c(=O)c(CN(Cc3cccs3)Cc3nnnn3C(C)(C)C)cc2c1,2.5*,5.3*,-0.59,-0.34,13,1,7020*,1520,i
CC(=O)CSc1nnc(-c2ccc(S(=O)(=O)N3CCC(C)CC3)cc2)o1,-0.81,/,/,/,/,/,/,/,/
CCc1nnc(NC(=O)c2ccncc2)s1,-0.68,2.8*,0.063,0.46,-8,5,4640,1208,i
N#Cc1c(N)nc2c(c1-c1cccnc1)CCCCC2,1.1,2.1,0.027,-0.44,10,-1,/,/,/
CCOC(=O)N1CCN(c2ccc(C(=O)c3ccccc3)cc2F)CC1,2,-0.28,0.4,-0.17,1,6,/,/,/
CCCCNC(=O)c1cc(-c2ccc(OC)c(OC)c2)on1,-0.0048,3.4*,0.15,0.68,3,-2,9084*,1608,i
Clc1ccc(Cn2ncc3c(N4CCCC4)ncnc32)cc1,0.44,4.7*,/,/,12,-2,13228*,1420,+
CCc1ccc(C(=O)NCC2COc3ccccc3O2)o1 (stereo not drawn),1.2,3.7*,/,/,-6,-7,7128,1732,i

# High-throughput results: PubChem BioAssay, several laboratories
